CHRM5 agonist: human M5 muscarinic receptor agonists, primary screen, CHO-K1 cells, Fluo-8 calcium fluorescence; Muscarinic acetylcholine receptor M5 (Homo sapiens), P08912; CHO-K1 hM5 cells; 0% DMSO wells, 100% maximal acetylcholine response; activation, % at 3 µM; 360,000 compounds, 0.19% hits;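 active means activation above the run's mean over test compounds plus 3 SD, cut at about 23% in these data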;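 further: signal is peak over basal fluorescence ratio across the kinetic read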
CHRM5 PAM: human M5 muscarinic receptor positive allosteric modulators, primary screen, CHO-K1 cells, Fluo-8 calcium fluorescence | Muscarinic acetylcholine receptor M5 (Homo sapiens), P08912 | CHO-K1 hM5, ACh EC20 PAM; 0% = ACh EC20, 100% = ACh EC100 | activation, % at 3 µM | 360,000 compounds, 0.3% hits;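 active means activation above the run cutoff, the mean activation of all test compounds plus 3 SD, cut at about 18% in these data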
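system = human M5 receptor in CHO-K1 cells | reagent = EC20 acetylcholine as agonist stimulus | compound dosing = single-point, 3 µM nominal | incubation = Fluo-8 loading 80 min at 37 °C plus 30 min room temperature | detection = Fluo-8 calcium dye fluorescence, kinetic read | benchmarks = low control EC20 acetylcholine (0%), high control EC100 acetylcholine (100%)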
M5 antag: human M5 muscarinic receptor antagonists, primary screen, CHO cells, Fluo-8 calcium fluorescence; Muscarinic acetylcholine receptor M5 (Homo sapiens), P08912; CHO-hM5 cells, ACh EC80; inhibition, % at 3 µM; 360,000 compounds, 0.59% hits; AID 624040, 2012;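 active means inhibition above a per-plate cutoff, the mean of that plate's test compounds plus 3 SD, cut at about 27% in these data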;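 further: 0% = acetylcholine EC80 with DMSO and 100% = DMSO without agonist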
CHRM4 antagonist: human M4 muscarinic receptor antagonists, primary screen, CHO cells, Fluo-8 calcium fluorescence; CHO-hM4 cells, ACh EC80; Muscarinic acetylcholine receptor M4 (Homo sapiens), P08173; 360,000 compounds, 0.73% hits; inhibition, % at 3 µM;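 active means inhibition above its plate's cutoff, the mean inhibition of sample wells plus 3 SD, cut at about 27% in these data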;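 further: 0% = acetylcholine EC80 with DMSO and 100% = DMSO without agonist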
Target sequence (P08173 whole entry, looked up): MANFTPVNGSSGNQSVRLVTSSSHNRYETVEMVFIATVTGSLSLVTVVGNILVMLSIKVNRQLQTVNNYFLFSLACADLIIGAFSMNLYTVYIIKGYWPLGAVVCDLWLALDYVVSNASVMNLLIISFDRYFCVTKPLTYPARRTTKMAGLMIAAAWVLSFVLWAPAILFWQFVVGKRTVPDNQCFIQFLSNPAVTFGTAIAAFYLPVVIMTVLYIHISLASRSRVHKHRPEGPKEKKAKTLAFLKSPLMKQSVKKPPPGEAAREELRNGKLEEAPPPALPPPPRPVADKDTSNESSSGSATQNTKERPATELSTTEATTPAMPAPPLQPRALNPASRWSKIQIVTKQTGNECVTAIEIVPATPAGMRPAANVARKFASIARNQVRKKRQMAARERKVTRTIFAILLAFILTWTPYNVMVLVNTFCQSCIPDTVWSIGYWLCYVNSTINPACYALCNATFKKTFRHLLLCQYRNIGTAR
CHRM4 PAM: human M4 muscarinic receptor positive allosteric modulators, primary screen, CHO-K1 cells, Fluo-8 calcium fluorescence; CHO-K1 hM4/Gqi5, ACh EC20; 0% = ACh EC20, 100% = maximal ACh; activation, % at 3 µM; Muscarinic acetylcholine receptor M4 (Homo sapiens), P08173; 360,000 compounds, 0.4% hits;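 active means activation above its plate's cutoff, the mean activation of sample wells plus 3 SD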
M4 ag: human M4 muscarinic receptor agonists, primary screen, CHO-K1 cells, Fluo-8 calcium fluorescence; Muscarinic acetylcholine receptor M4 (Homo sapiens), P08173; CHO-K1 hM4/Gqi5; vehicle 0%, full acetylcholine response 100%; activation, % at 3 µM; 360,000 compounds, 0.14% hits;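 active means activation above the run mean over all test wells plus 3 SD, cut at about 32% in these data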;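 further: peak over basal fluorescence ratio per well then scaled between controls; 0% = DMSO wells and 100% = acetylcholine at EC100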
Active calls of the source: *. Most compounds without a hit are left out; they make up all but 1.8% or so of the library.

SMILES	CHRM5 agonist	CHRM5 PAM	M5 antag	CHRM4 antagonist	CHRM4 PAM	M4 ag
CCCNC(=O)Cn1c(=O)/c(=C/c2ccc(-c3ccc([N+](=O)[O-])cc3)o2)s/c1=C\C(=O)C(C)(C)C	123*	-9	53*	22	-7	35*
Cc1ccc(CC2(OCCN(C)C)CCC(C(C)(C)C)CC2)cc1 (configuration not stated)	8	6	3	11	0	11
CCCCn1c(N)c(N(CCOC)C(=O)CCS(=O)(=O)c2ccc(Cl)cc2)c(=O)[nH]c1=O	1	1	1	-6	9	1
Cc1cccc(N2C(=O)c3cccc4c(N)ccc(c34)C2=O)c1	380*	-31	51*	29*	-18	104*
O=C(CCc1nc2ccccc2c(=O)[nH]1)N1CCN(C/C=C/c2ccccc2)CC1	-1	-16	28*	4	-23	14
COc1ccc(C2NC(=S)NC(O)(C(F)(F)F)C2C(=O)c2cccs2)cc1 (configuration not stated)	-6	-16	5	43*	-37	2
C=C(CN(C)C)C(=O)c1cc(OC)c(OC)cc1OC	1	-4	6	2	5	0
Clc1ccc2nnc(Cl)n2n1	-2	4	0	-15	19*	2
CC(=O)c1c(C)[nH]c(C(=O)COc2cc(C)ccc2C(C)C)c1C	4	-19	41*	39*	-8	16
COc1cc(OC)cc(-c2c(-c3cccs3)c3cc(-c4ccc(N(C)C)nc4)ccc3n2C)c1	0	2	8	-1	1	0
COc1ccc(N=C2C(=O)N3c4c(cccc42)C(C)=CC3(C)C)cc1	29*	-6	-1	3	12	1
Cc1ccc(-n2c(=O)c3ccccc3n(CC(=O)C(C)(C)C)c2=O)cc1	5	5	-1	-9	-1	-1
CSc1ncc(C(=O)Nc2ccc(Br)cn2)c(C)n1	-3	-2	2	-6	-5	1
O=C(Cc1cccs1)NCc1cc(Cl)cc(Cl)c1	-9	-1	5	9	-7	-2
CCC(C)Sc1cccc(-c2nc3ccc(C)cn3c2NCc2ccccc2)c1 (configuration not stated)	0	-26	23	47*	-8	13
CCCCC(CC)C(=O)Nc1cc(=O)[nH]c2nc3ccccc3n12 (configuration not stated)	-3	-5	12	-7	0	0
COCCOc1nc2ccccc2nc1C	-3	30*	5	6	10	1
N=c1sccn1CC(=O)NCCc1ccc(Cl)cc1Cl	-7	-9	7	35*	-18	0
COC(=O)c1cc2c(ccn2-c2ccc(F)cc2)n1CC(C)C	11	19*	-6	-16	17*	2
CCCN(CCC)S(=O)(=O)c1cccc(C(=O)N=c2sccn2C)c1	2	-9	7	-1	-2	11
CCn1ccc(C(=O)NC2=C(C#N)CCC2)n1	1	21*	-1	-2	-2	-1
Cc1ccc(C(=O)Nc2cccc(C(=O)NCc3ccccc3)c2)o1	-4	-6	12	27*	-1	4
CC1CN(C(=O)N(C)C)CCN1C(=O)N(C)C (configuration not stated)	-2	-4	7	31*	13	0
COc1cc(C=NN2CCCCC2)cc(OC)c1OC	27*	-5	5	-11	1	0
O=c1oc2ccccc2n1CCCCCn1c(=O)oc2ccccc21	-5	-6	2	9	-6	2
SMILES	CHRM5 agonist	CHRM5 PAM	M5 antag	CHRM4 antagonist	CHRM4 PAM	M4 ag
CN(C)S(=O)(=O)c1cccc(NC(=O)c2cc(-c3cccs3)nc3ccccc23)c1	4	-18	17	31*	-32	22
CCOC(=O)/C(C(=Nc1ccccc1)Nc1ccccc1)=C(\C)O	3	-1	-1	-9	4	-1
COc1ccc(CC(=O)Nc2nc(OCC(F)(F)F)cnc2-c2ccc(Cl)cc2Cl)cc1	-3	-13	13	-3	4	2
CCOc1ccc(NC(=O)CN(C)C(=O)C2CC(=O)N(CCc3ccccc3)C2)cc1OCC (configuration not stated)	2	-2	13	-14	10	1
Cc1ccc2nc(SCC(=O)NCC3CCCO3)c(C#N)cc2c1 (configuration not stated)	-4	2	-13	-2	4	0
CC(C)(C)c1ccc(C(=O)NC(=S)NNC(=O)c2cccs2)cc1	46*	-22	21	14	-19	109*
Cc1ccccc1NC(=O)Nc1nc(C(N)Cc2ccccc2)cs1 (configuration not stated)	11	-4	4	6	-7	36*
N#C/C(=C\c1ccccc1)C(=O)NNS(=O)(=O)c1ccc(Br)cc1	2	19*	4	-1	7	1
Cc1sc2ncnc(N3CCC(C(=O)Nc4cc(Cl)ccc4Cl)CC3)c2c1C	1	-8	5	34*	56*	36*
COc1ccc2nc(-c3ccccc3)[nH]c(=O)c2c1	1	4	8	1	5	0
O=C(NCc1ccco1)c1ccc2c(=O)n(Cc3ccco3)c(SCC(=O)N3CCCC3)nc2c1	2	0	1	42*	-30	-3
COc1ccc(NC(=O)NNS(=O)(=O)c2ccc(OC)c(OC)c2)c(OC)c1	-1	18*	-25	-9	7	2
CC(C)(C)NC(=O)CSc1nnc(-c2ccccn2)n1Cc1ccccc1	0	9	2	5	12	1
CC(=O)NNC(=S)NC(=O)C(c1ccccc1)c1ccccc1	6	9	-4	4	5	16
Cc1ccc([C@H]2C[C@@H](O)[C@H](n3cc(C4CC4)nn3)CN2Cc2cccs2)cc1	-2	0	-9	-28	17*	0
CCOC(=O)Cn1c(=N)n(CCOc2ccc(OC)cc2)c2ccccc21	-5	5	1	7	4	2

Screens: PubChem, The Scripps Research Institute Molecular Screening Center
